Results published in ChEMBL document CHEMBL4145692, “Discovery of a Locally and Orally Active CXCL12 Neutraligand (LIT-927) with Anti-inflammatory Effect in a Murine Model of Allergic Airway Hypereosinophilia” (J Med Chem, 2018).
Converted amounts (≈) assume the structure as drawn. The source made the active and inactive calls. The rule behind the calls is not given here.

Assays:
[1] = molecular target: T1, Stromal cell-derived factor 1 (Homo sapiens, UniProt P48061); test: Binding affinity to Texas Red-labelled CXCL12 (unknown origin) assessed as inhibition of CXCL12-Texas Red binding to EGFP-labeled human CXCR4 expressed in HEK293 cell membranes pre-incubated for 1 hr by FRET-based binding assay
T1 sequence (P48061 whole entry): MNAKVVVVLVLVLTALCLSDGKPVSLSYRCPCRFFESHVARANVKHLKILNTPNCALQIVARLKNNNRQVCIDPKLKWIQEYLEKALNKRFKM
In short: (§1)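 HEK-293 cells stably expressing human EGFP-CXCR4, 10⁶ cells/ml in HEPES buffer pH 7.4 with 0.1% BSA, 21 °C. CXCL12-Texas Red (100 nM) was preincubated 1 h at room temperature with compound or DMSO, then added at t=150 s. FRET read as loss of EGFP emission at 510 nm (excitation 470 nm) up to equilibrium. Ki from dose-response curves.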

[2] = Kinetic solubility in pH 7.4 HEPES-BSA buffer at 5 uM incubated for 24 hrs at 20 degC by HPLC method; format: physicochemical; conditions: read-out: Kinetic_solubility
In short: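 Compound added from 10 mM DMSO stock to 5 μM in pH 7.4 HEPES-BSA buffer (1 g/L BSA), shaken 24 h at 20 °C. After centrifugation, supernatant concentration measured by HPLC against 5 and 10 μM standards.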

[3] = molecular target: T1, Stromal cell-derived factor 1; test: Binding affinity to Texas Red-labelled CXCL12 (unknown origin) assessed as inhibition of CXCL12-Texas Red binding to EGFP-labeled human CXCR4 expressed in HEK293 cell membranes at 30 uM pre-incubated for 1 hr by FRET-based binding assay; in short: as §1
[4] = molecular target: T1, Stromal cell-derived factor 1; test: Binding affinity to Texas Red-labelled CXCL12 (unknown origin) assessed as inhibition of CXCL12-Texas Red binding to EGFP-labeled human CXCR4 expressed in HEK293 cell membranes at 10 uM pre-incubated for 1 hr by FRET-based binding assay
In short: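 FRET binding assay in EGFP-CXCR4 HEK-293 cells. Compound at 10 μM preincubated with CXCL12 before addition to the cells; binding read as EGFP emission at 510 nm after CXCL12-Texas Red addition. T134 (20 μM) used as control.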

[5] = Thermodynamic solubility in pH 7.4 PBS buffer incubated for 24 hrs at 22 degC by HPLC method; format: physicochemical; conditions: read-out: Therm_solubility
In short: (§2)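 Powder dissolved to saturation in pH 7.4 PBS (100 mM sodium phosphate, 150 mM NaCl), or in PBS with 10% Cdx, and shaken 24 h. After centrifugation, supernatant quantified by HPLC against a per-compound calibration line prepared from the DMSO stock.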

[6] = Thermodynamic solubility in pH 7.4 PBS/Cdx buffer incubated for 24 hrs at 22 degC by HPLC method; format: physicochemical; conditions: read-out: Therm_solubility; in short: as §2
[7] = Chemical stability in pH 7.4 PBS buffer assessed as parent compound remaining at 10 uM incubated for 24 hrs by RP-HPLC method; format: physicochemical; conditions: read-out: Stability
In short: (§3)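 Compound diluted from DMSO stock to 10 μM final (1% DMSO) in PBS pH 7.4, or in PBS with 10% w/w (2-hydroxypropyl)-β-cyclodextrin. Sampled at t0, 2, 4, 6 and 24 h and injected directly onto RP-HPLC. Percent remaining relative to t0 from peak area.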

[8] = Chemical stability in pH 7.4 PBS/Cdx buffer assessed as parent compound remaining at 10 uM incubated for 24 hrs by RP-HPLC method; format: physicochemical; conditions: read-out: Stability; in short: as §3
[9] = test system: Mus musculus; test: Inhibition of eosinophil infiltration in Balb/c mouse model of 8 day model of allergic eosinophilic airway inflammation at 300 nmol/kg dosed intranasally 2 hrs before ovalbumin challenge by hemocytometry; format: functional; conditions: for inhibition in vivo at 0.3 µmol/kg: inhaled or nasal
In short: (§4)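 OVA/alum-sensitized Balb/c mice challenged intranasally with OVA on days 5–7. Compounds at 300 nmol/kg in 10% PBS/Cdx given intranasally 2 h before each challenge. BAL 24 h after the last challenge; eosinophils, neutrophils and lymphocytes counted by hemocytometer and differential cytospin; n=6/group.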

[10] = test system: Mus musculus; test: Inhibition of macrophages infiltration in Balb/c mouse model of 8 day model of allergic eosinophilic airway inflammation at 300 nmol/kg dosed intranasally 2 hrs before ovalbumin challenge by hemocytometry; format: functional, organism-based
[11] = test system: Mus musculus; test: Inhibition of lymphocytes infiltration in Balb/c mouse model of 8 day model of allergic eosinophilic airway inflammation at 300 nmol/kg dosed intranasally 2 hrs before ovalbumin challenge by hemocytometry; format: functional, organism-based; in short: as §4
[12] = molecular target: T1, Stromal cell-derived factor 1; test: Binding affinity to Texas Red-labelled CXCL12 (unknown origin) assessed as inhibition of CXCL12-Texas Red binding to EGFP-labeled human CXCR4 expressed in HEK293 cell membranes at 5 uM pre-incubated for 1 hr by FRET-based binding assay; in short: as §1

Row | SMILES | Ki [1] | solubility kinetic at 24 h, 5 µM [2] | also measured
1 | COc1cc(/C=C2\Cc3cc(Cl)ccc3C2=O)ccc1O | 107 nM | 0.88 µM (≈ 0.265 µg/mL) | –
2 | COc1cc(C2CC(c3ccc(Cl)cc3)=NN2C(C)=O)ccc1O (stereo not drawn) | > 10000 nM | > 5 µM | –
3 | COc1ccc(C(=O)/C=C/c2ccc(O)c(OC)c2)cc1 | 1780 nM | > 5 µM | –
4 | COc1cc(/C=C/C(=O)c2ccc(Br)cc2)ccc1O | 44 nM | > 5 µM | –
5 | COc1ccc(/C=C/C(=O)c2ccc(Cl)cc2)cc1OC | > 10000 nM | > 5 µM | –
6 | COc1cc(/C=C/C(=O)c2ccc3ccccc3c2)ccc1O | – | 0.95 µM (≈ 0.289 µg/mL) | inhibition [3]: 5%
7 | COc1cc(/C=C2\CCc3cc(Cl)ccc3C2=O)ccc1O | – | > 5 µM | inhibition [4]: 70%
8 | COc1cc(C2CC(c3ccc(Cl)cc3)=NN2)ccc1O (stereo not drawn) | 107 nM | > 5 µM | solubility thermodynamic at 24 h [5]: 34.6 µM (≈ 10.5 µg/mL); solubility thermodynamic at 24 h [6]: > 3000 µM; remaining at 24 h, 10 µM [7]: 78%; remaining at 24 h, 10 µM [8]: 98%; inhibition in vivo at 0.3 µmol/kg [9]: 39%; inhibition [10]: inactive; inhibition [11]: inactive
9 | O=C(/C=C/c1ccc(O)c(C(=O)O)c1)c1ccc(Cl)cc1 | > 10000 nM | > 5 µM | –
10 | COc1cc(/C(C)=C/C(=O)c2ccc(Cl)cc2)ccc1O | > 10000 nM | 2.6 µM (≈ 0.787 µg/mL) | –
11 | Cl.NCCOc1cc(/C=C/C(=O)c2ccc(Cl)cc2)ccc1O | 357 nM | > 5 µM | solubility thermodynamic at 24 h [5]: 4.2 µM; solubility thermodynamic at 24 h [6]: > 5000 µM; remaining at 24 h, 10 µM [7]: 100%; remaining at 24 h, 10 µM [8]: 100%; inhibition [9]: inactive; inhibition [10]: inactive; inhibition [11]: inactive
12 | COc1cc(/C=C(\C)C(=O)c2ccc(Cl)cc2)ccc1O | > 5000 nM | > 5 µM | –
13 | COc1cc(/C=C/C(=O)c2ccc([N+](=O)[O-])cc2)ccc1O | – | > 5 µM | inhibition [3]: 30%
14 | COc1cc(/C=C/C(=O)c2ccc(I)cc2)ccc1O | 107 nM | > 5 µM | solubility thermodynamic at 24 h [5]: 1.2 µM (≈ 0.456 µg/mL); solubility thermodynamic at 24 h [6]: 319 µM (≈ 121 µg/mL); remaining at 24 h, 10 µM [7]: 100%; remaining at 24 h, 10 µM [8]: 100%; inhibition in vivo at 0.3 µmol/kg [9]: 36%; inhibition [10]: inactive; inhibition [11]: inactive
15 | CCOc1cc(/C=C/C(=O)c2ccc(Cl)cc2)ccc1O | – | 4.72 µM (≈ 1.43 µg/mL) | inhibition [12]: 52%
16 | COc1cc(/C=C/C(=N/O)c2ccc(Cl)cc2)ccc1O | > 10000 nM | > 5 µM | –
17 | COc1cc(/C=C/C(=O)c2cccc(Cl)c2)ccc1O | – | > 5 µM | inhibition [3]: 25%
18 | COc1cc(/C=C/C(=O)c2ccc(C)cc2)ccc1O | 285 nM | > 5 µM | –
19 | COc1cc(/C=C/C(=O)c2ccc(Cl)cc2Cl)ccc1O | 48 nM | > 5 µM | –
20 | COc1cc(/C=C/C(=O)c2ccncc2)ccc1O | > 10000 nM | > 5 µM | –
21 | COc1cc(/C=C/C(=O)c2ccc(S(=O)(=O)O)cc2)ccc1O | – | > 5 µM | inhibition [3]: 6%
22 | COc1cc(CCC(=O)c2ccc(Cl)cc2)ccc1O | > 10000 nM | – | –
23 | COc1cc(-c2cc(-c3ccc(Cl)cc3)ncn2)ccc1O | – | 4.29 µM (≈ 1.34 µg/mL) | inhibition [12]: 30%
24 | COc1cc(/C=C/C(=O)c2ccc(F)cc2)ccc1O | 430 nM | > 5 µM | –
25 | COc1cc(/C=C/C(=O)c2c(Cl)cccc2Cl)ccc1O | 71 nM | > 5 µM | –
26 | COc1cc(/C=C2\COc3cc(Cl)ccc3C2=O)ccc1O | 357 nM | > 5 µM | solubility thermodynamic at 24 h [5]: 0.5 µM (≈ 0.158 µg/mL); solubility thermodynamic at 24 h [6]: 933 µM (≈ 296 µg/mL); remaining at 24 h, 10 µM [7]: 100%; remaining at 24 h, 10 µM [8]: 100%; inhibition [9]: inactive
27 | COc1cc(/C=C/C(=O)c2ccc(C(F)(F)F)cc2)ccc1O | 1070 nM | > 5 µM | –

Row | SMILES | Ki [1] | solubility kinetic at 24 h, 5 µM [2] | also measured
28 | COc1cc(-c2cc(-c3ccc(Cl)cc3)n[nH]2)ccc1O | > 10000 nM | – | –
29 | O=C(/C=C/c1ccc2c(c1)OCCO2)c1ccc(Cl)cc1 | 1380 nM | > 5 µM | –
30 | COc1cc(-c2cc(-c3ccc(Cl)cc3)nc(C)n2)ccc1O | 1680 nM | > 5 µM | –
31 | COc1cc(/C=C/C(=O)c2ccccc2)ccc1O | > 10000 nM | > 5 µM | inhibition [4]: inactive
32 | COc1cc(/C=C/C(=O)c2ccccc2Cl)ccc1O | 107 nM | > 5 µM | –
33 | Cl.NCCOCCOc1cc(/C=C/C(=O)c2ccc(Cl)cc2)ccc1O | 1070 nM | > 5 µM | –
34 | Cl.NCCOCCOCCOc1cc(/C=C/C(=O)c2ccc(Cl)cc2)ccc1O | 475 nM | > 5 µM | –
35 | COc1cc(/C=C/C(=O)c2ccc(C(=O)O)cc2)ccc1O | 5350 nM | > 5 µM | –
36 | COCOc1ccc(/C=C/C(=O)c2ccc(Cl)cc2O)cc1OC | – | – | inhibition [10]: inactive; inhibition [11]: inactive
37 | COc1cc(/C=C/C(=O)c2cccnc2)ccc1O | > 10000 nM | > 5 µM | –
38 | COc1cc(/C=C/C(=O)c2ccc(Cl)cc2)ccc1[N+](=O)[O-] | > 10000 nM | > 5 µM | –
39 | COc1cc(/C=C/C(=O)c2cccc(Cl)c2Cl)ccc1O | 357 nM | > 5 µM | –
40 | O=C(/C=C/c1ccc(O)c(O)c1)c1ccc(Cl)cc1 | 350 nM | > 5 µM | –
41 | O=C(/C=C/c1ccc(O)cc1)c1ccc(Cl)cc1 | 625 nM | > 5 µM | –
42 | COc1cc(/C=C/C(=O)c2ccc(Cl)c(Cl)c2)ccc1O | 714 nM | > 5 µM | –
43 | COc1ccc(/C=C/C(=O)c2ccc(Cl)cc2)cc1O | > 10000 nM | > 5 µM | –
44 | COc1cc(C(=O)/C=C/c2ccc(Cl)cc2)ccc1O | > 10000 nM | > 5 µM | –
45 | COc1cccc(/C=C/C(=O)c2ccc(Cl)cc2)c1 | > 10000 nM | 0.36 µM (≈ 0.0982 µg/mL) | –
46 | COc1cc(/C=C/C(=O)c2cc(Cl)ccc2Cl)ccc1O | 53 nM | > 5 µM | –
47 | CNc1nc(-c2ccc(Cl)cc2)cc(-c2ccc(O)c(OC)c2)n1 | > 10000 nM | > 5 µM | –
48 | COc1cc(/C=C/C(=O)c2ccc(C(C)C)cc2)ccc1O | 25 nM | 1.92 µM (≈ 0.569 µg/mL) | –
49 | COc1cc(/C=C2\Oc3cc(Cl)ccc3C2=O)ccc1O | 203 nM | > 5 µM | solubility thermodynamic at 24 h [5]: 1.9 µM (≈ 0.575 µg/mL); solubility thermodynamic at 24 h [6]: 330 µM (≈ 99.9 µg/mL); remaining at 24 h, 10 µM [7]: 100%; remaining at 24 h, 10 µM [8]: 100%; inhibition [9]: inactive
50 | COc1cc(-c2cc(-c3ccc(Cl)cc3)nc(N)n2)ccc1O | > 10000 nM | > 5 µM | –
51 | COc1cc(/C=C/C(=O)c2ccc(Cl)cc2F)ccc1O | 107 nM | > 5 µM | –
52 | COc1cc(/C=C/C(=O)c2ccc(Cl)cc2)ccc1N | > 10000 nM | > 5 µM | –
53 | Cl.NCCOCCOc1cc(/C=C2\Cc3cc(Cl)ccc3C2=O)ccc1O | 496 nM | > 5 µM | inhibition [10]: inactive; inhibition [11]: inactive
